# M1 antagonist = M1 muscarinic receptor (rat) antagonism. hit rate 3.4% among 64,000. AID 628. CHO-M1 cells, Fluo-4 calcium, ACh EC80 antagonist mode; active compounds read low. P08482. B-score at 10 µM;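 active = calcium fluorescence response, raw or row-and-column corrected B-score, differing from the plate sample mean either way at a set confidence level, mostly lower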
# mHtt clearance = compounds clearing mutant huntingtin protein | HeLa Exon1htt(103Q)mCFP, aggregate imaging; zero = plate's median compound well | inhibition, % at 1.5 µM | hit rate 0.42% among 47,000 | AID 853;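 active = inhibition of aggregate fluorescence above about 70%, also judged a hit by eye on the cell image, limit read from the data, passing the limit was not always enough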;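 also: cells exposed to compound for three days before fixation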
# SF1 activator = activates the human nuclear receptor SF-1; CHO-K1 Gal4-SF-1 LBD luciferase reporter; % increase over DMSO SF-1-specific signal; activation, % at 10 µM; hit rate 1.9% among 65,000; AID 522;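 active = activation above the mean activation of all tested compounds plus 3 SD, cut at about 50% in these data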
# Target sequence (Q13285 whole entry, looked up, the tested form may be a part): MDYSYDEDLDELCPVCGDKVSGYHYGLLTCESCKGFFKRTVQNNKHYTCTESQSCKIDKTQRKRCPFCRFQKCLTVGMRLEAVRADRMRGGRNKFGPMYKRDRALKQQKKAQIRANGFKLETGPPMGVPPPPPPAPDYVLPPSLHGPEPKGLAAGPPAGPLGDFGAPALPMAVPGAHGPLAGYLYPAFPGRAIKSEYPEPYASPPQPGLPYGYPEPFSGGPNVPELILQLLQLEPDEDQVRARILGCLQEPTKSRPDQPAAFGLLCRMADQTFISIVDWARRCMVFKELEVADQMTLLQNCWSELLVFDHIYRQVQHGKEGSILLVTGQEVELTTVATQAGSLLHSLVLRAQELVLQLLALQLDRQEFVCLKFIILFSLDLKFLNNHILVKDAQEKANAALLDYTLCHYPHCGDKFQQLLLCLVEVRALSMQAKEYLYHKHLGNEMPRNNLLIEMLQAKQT
#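 Assay system: CHO-K1 cells co-transfected with Gal4 DBD–human SF-1 LBD, 5xGal4 luciferase reporter; doses: 10 µM only; incubation: 20 h compound exposure at 37 °C after 1 h cell settling; signal: luciferase light emission; evaluation: percent activation versus DMSO; repeats: one test per compound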
# RORa activator = RORA (human) activation | CHO-K1 Gal4-RORA LBD luciferase reporter, luminescence; percent increase over mock-subtracted basal signal | activation, % at 10 µM | P35398 | hit rate 1.5% among 65,000 | AID 560;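 active = activation above the mean of all tested compounds plus 3 SD, cut at about 49% in these data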
# M1 ag = activates the M1 muscarinic receptor | CHO-M1 cells, Fluo-4 calcium fluorescence, agonist mode; active compounds read high | B-score at 10 µM | hit rate 3% among 64,000;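 active = fluorescence rise, raw or as B-score row- and column-corrected plate score, outside the 99.7% band of its plate's samples, either direction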
# D1 allo mod = allosteric modulators of human D1 dopamine receptor | P21728 | HEK293 D1, CRE-luciferase, dopamine EC30 potentiation; actives deviate in either direction | B-score at 10 µM | hit rate 5.9% among 58,000 | AID 641;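 active = luminescence count or its row- and column-corrected plate score outside the 99.7% band of the plate's sample wells, on either side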
# Hits are given with their value; 0 = inactive; - = no result given. Only some compounds are listed: those with a hit (about 11% of all), similar ones and a draw of the others.
SMILES,M1 antagonist,mHtt clearance,SF1 activator,RORa activator,M1 ag,D1 allo mod
CN1CCN(c2ccc(NC(=O)c3ccccc3Br)cc2)CC1,0,-,0,0,0,-4.56
CC(=O)c1cc(C#N)c(SCCC(C)C)nc1C,0,0,0,0,0,0
COc1cccc(OC)c1C(=O)Nc1ccc(N2CCN(S(C)(=O)=O)CC2)cc1,0,-,0,0,0,0
CCC(c1nnc(SCC(=O)NCCc2ccc(Cl)cc2Cl)o1)N(C)C (centres undefined),0,0,0,0,0,0
Cc1cccc(N2CCN(c3nc4ccccc4n4cnnc34)CC2)c1C,0.357,0,0,0,0,0
Cc1ccnc(N2CCN(c3cc(C)c(C#N)c4nc5ccccc5n34)CC2)c1,-2.5,-,0,0,0,0
O=C(CC1c2ccccc2Oc2ccccc21)N1CCN(c2ccccn2)CC1,0,0,0,0,0,0
CN(C)C=Nc1ccc2nn(-c3ccccc3)nc2c1,0,-,73.7,0,0,-2.52
COc1cc(C2c3c(oc4c(C)cc(C)cc4c3=O)C(=O)N2Cc2cccnc2)ccc1O (centres undefined),0,-,0,0,0,11.5
Cn1c(=O)c2c(nc(Br)n2C)n(C)c1=O,0,0,0,0,0,-1.63
O=C(CC1(O)C(=O)Nc2ccc(Br)cc21)c1ccc2c(c1)OCO2 (centres undefined),0,0,0,0,0,0
COCCN1CN=C(Nc2nc(C)c3ccc(C)cc3n2)NC1,-7.3,-,0,0,0,0
CN(C)/C=N/c1c(C#N)cnn1-c1ncnc2sc(-c3ccccc3)cc12,0,-,0,0,0,0
O=C(NCCSc1c[nH]c2ccccc12)C1CC1,-,0,-,-,-,-
COc1cccc(OCc2nc3ccccc3[nH]2)c1,0,0,-,-,0,0
CNC(=O)c1cc2c(=O)n3cc(C)ccc3nc2n(C(C)C)c1=N,0,-,0,0,17,0
CCOCCn1c(N(C)Cc2ccccc2)nc2c1c(=O)[nH]c(=O)n2C,0,-,0,0,0,-
CCCSc1nnc(-c2c[nH]c3ccccc23)n1C,0,-,51.6,0,0,0
O=C(CCN1CCc2ccccc21)c1ccc2c(c1)OCCO2,0,-,0,0,0,-
Cn1c(C(=O)NCC2CCCO2)cc2oc3ccccc3c21 (centres undefined),0,-,49.7,59.0,0,0
Cc1cc2n(n1)C(c1cn(-c3ccccc3)nc1C)Nc1c(C)cccc1-2 (centres undefined),-,0,-,-,-,-
CCCCSc1nc2c(cc1C#N)CCC2,0,0,0,0,0,0
CCc1nc(SCC(=O)N2CCCc3ccccc32)c2c(=O)n(C)c(=O)n(C)c2n1,0,-,0,0,3.5,0
COc1ccc(/C(O)=C2/C(=O)C(=O)N(CCN(C)C)C2c2ccccc2)cc1Cl (centres undefined),1,-,0,0,0,-
Cn1c(SCc2nc3ccccc3c(=O)[nH]2)nnc1-c1ccco1,0,-,0,0,0,0
SMILES,M1 antagonist,mHtt clearance,SF1 activator,RORa activator,M1 ag,D1 allo mod
O=C(NC1CC2CCCC(C1)N2S(=O)(=O)c1ccccc1)c1ccccc1 (centres undefined),0,0,0,0,0,-
CCc1ccc(N=c2c([N+](=O)[O-])nn(-c3ccccc3)n2O)cc1,-,71,-,-,-,-
CN(C)CCNc1ncnc2c1cnn2-c1ccc(Cl)cc1,0,-,73.3,0,0,-4.72
CCCNc1ncnc2c1cnn2-c1ccc(OC)cc1,0,-,0,0,0,-
Cc1ccc(NC(=O)CN(C)S(=O)(=O)c2cccc3nsnc23)cc1,0,0,0,0,0,-5.36
O=c1cc(N2CCN(c3ccccc3F)CC2)[nH]c(=O)n1-c1ccc(Br)cc1,0,0,0,0,-2.63,0
COC1=CC(=O)OC12CCCCC2,0,70.3,0,0,0,0
COc1ccccc1-c1nn2c(-c3ccccc3Cl)nnc2s1,0,-,0,0,-2,0
COc1ccc(OC)c(C2/C(=C(\O)c3c(C)nc4ccccn34)C(=O)C(=O)N2CCCN(C)C)c1 (centres undefined),2.4,-,0,0,0,0
Cc1ccc(-n2c(SCC(N)=O)nnc2-c2ccc(S(=O)(=O)N3CCCCC3)cc2)c(C)c1,-,0,-,-,-,-
Cc1ccc(C(=O)Nc2nc3c(s2)CCCC3)o1,0,-,0,0,0,-4.7
O=C(CCN1C(=O)c2ccccc2C1=O)Nc1ccc(-c2cn3ccsc3n2)cc1,0,0,65.2,0,0,0
C#CCn1cnc2c(cnn2-c2ccc(C)c(C)c2)c1=O,-,-,58,0,-,-
Cc1cccc2sc(NC(=O)c3ccc(Cl)s3)nc12,0,0,50,0,0,0
CCN1C(=O)N(CC)C2C1N(C(C)=O)C(=O)N2C(C)=O (centres undefined),0,0,0,0,0,0
Cc1ccc(NC(=O)COC(=O)c2ccn(C)n2)cc1,0,-,0,0,0,-
CCCCC(SCC(=O)Nc1ccccc1)C(=O)O (centres undefined),0,0,0,0,0,0
CCOC(=O)c1sc(NC(=O)c2c(C)noc2C)c(C(=O)OCC)c1C,0,0,0,0,0,0
Cc1c(C(=O)NCc2ccco2)sc2nc(-c3ccccc3)cn12,0,-,52,87,0,0
CCOC(=O)N1CCN(S(=O)(=O)c2ccc3c(c2)OCC(=O)N3)CC1,0,70.7,0,0,0,0
CN(C)P(=NC(=O)COc1ccc(Cl)cc1Cl)(N(C)C)N(C)C,0,-,0,0,0,0
Cc1ocnc1C(=O)Nc1ccc(Cl)cc1,0,-,0,0,0,-1.89
O=C1C2C3C=CC(O3)C2C(=O)N1CC(O)c1ccccc1 (centres undefined),-,0,0,0,-,0
CC1CCN(CCNC(=O)c2ccc3c(=O)n(CCc4ccccc4)c(=O)[nH]c3c2)CC1,0,-,0,0,-1.99,0
COCCN1Cc2cccc(C(=O)Nc3ccc(S(=O)(=O)N4CCCCC4)cc3)c2C1=O,-,-,0,0,-,6.76
SMILES,M1 antagonist,mHtt clearance,SF1 activator,RORa activator,M1 ag,D1 allo mod
CCCCn1nc(NC(=O)c2cccs2)c2cc3ccccc3nc21,0,0,0,0,0,-
CCOC(=O)CSc1nnc(CSc2nc3sc4c(c3c(=O)[nH]2)CCC4)n1-c1ccccc1,-,0,-,-,-,-
COc1ccc2ccccc2c1CN1CCN(C)CC1,0,-,0,0,0,-2.44
O=C1c2ccccc2C(=O)N1Cc1nc2ccccc2c(=O)n1CCN1CCOCC1,0,-,0,0,0,0
O=C(NCc1ccco1)C(c1ccccc1)N(Cc1ccccc1)C(=O)Cn1nnc2ccccc21 (centres undefined),-,0,-,-,-,-
Cc1ccc(C(=O)Nc2ccc(Cl)cn2)cc1,0,-,0,0,0,-4.13
Cc1ccccc1NC(=O)c1ccc(F)c(S(=O)(=O)N2CCN(c3ccccn3)CC2)c1,0,-,0,0,0,-2.2
CCOC(=O)c1cc(-c2ccco2)nc2c1c(C)nn2CCC#N,1.1,0,0,0,0,0
CCOC(=O)C(CC)n1cnc2c(oc3ccccc32)c1=O (centres undefined),0,0,0,0,0,0

# From PubChem
